# XBP1 UPR activ: adaptive UPR (XBP1) activation. CHO-XBP1 luciferase reporter, IRE1-XBP1 UPR activation, luminescence; percent of tunicamycin response, DMSO as zero. activation, % at 20 µM. hit rate 0.33% among 330,000;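 active = versus positive control, 20 µM dose yields 30% or more activation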
#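 Signal: luciferase luminescence; Assay system: CHO-XBP1 luciferase reporter cells; Amount: one thousand reporter cells per well; Dosing: 20 µM single concentration, DMSO 1%; Benchmarks: high control tunicamycin 10 µg/mL final, low control DMSO vehicle only; Schedule: 6 h compound exposure at 37 °C, 5% CO2; Evaluation: percent activation relative to tunicamycin reference.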
# CHOP inhibitor: CHOP inhibition in unfolded protein response | CHO-K1 CHOP-promoter luciferase, tunicamycin-induced, 15-18 h | inhibition, % at 10 µM | hit rate 3.8% among 220,000 | AID 2732;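 active = compounds that reduced the stress-induced luciferase reporter signal by more than about 70% of percent inhibition, limit read from the data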
# Dynein cargo inh: blocks dynein driven cargo transport along microtubules | hit rate 0.47% among 220,000 | z-score, hits read low | 3617.4 mouse cells, GR-EGFP nuclear translocation imaging; test concentration mostly 20 µM; stimulated with dexamethasone, 1 µM; stronger effect = lower value;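 active = plate z-score of nuclear minus cytoplasmic receptor signal below a set negative limit, without overly bright fluorescence or cell loss, cut at about -3.5 in these data, passing the limit was not always enough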;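 also: z-score of nuclear minus cytoplasmic ring GR-EGFP intensity difference per well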
#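 Buffer or medium: tet-free medium with charcoal-stripped serum / Also added: dexamethasone agonist, 1.0 µM final, for 30 min / Timing: induction 48 h, compound 1 h, agonist 30 min / Measured by: high-content fluorescence imaging after fixation / Read-out: nuclear-to-cytoplasmic GR-EGFP distribution per well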
# Lmaj promast: inhibitors of Leishmania major promastigote growth; Leishmania major promastigotes, resazurin fluorescence viability; hit rate 9% among 200,000; inhibition, % at 10 µM; AID 1063; in the data active = inhibition above about 50%;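 also: promastigotes grown with compound for 44 hours at 28 °C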
# T cruzi repl: blocks replication of Trypanosoma cruzi. T. cruzi beta-gal in NIH3T3, luminescence, 90 h. AID 1885. inhibition, % (no concentration beside the values). hit rate 1.4% among 300,000;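 active = mean inhibition across valid replicates above about 55%, limit read from the data; inconclusive = mean below that limit but half or more replicates reach it; inactive = mean below it, under half of replicates reach it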;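 also: signal also drops with host cell toxicity which is not excluded here; higher percent means less beta-gal luminescence so fewer parasites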
#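 Material: NIH/3T3 host cells with β-galactosidase reporter T. cruzi; Input: 5,000 host fibroblasts per well; Medium: DMEM, 2% fetal bovine serum; Compound: 50 nL DMSO compound solution per well; Schedule: 3 h host attachment, then at least 90 h co-culture; Detection: luminescent β-galactosidase signal after 60 min lysis.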
# CHOP UPR activ: apoptotic UPR (CHOP) activation; CHO-CHOP luciferase reporter, luminescence; percent of tunicamycin response over DMSO baseline; activation, % at 10 µM; hit rate 0.34% among 330,000;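 active = at 10 µM dose, activation of 40% or more, normalized to positive control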
#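 System: CHO CHOP reporter cells. Amount: 500 cells per well. Buffer or medium: F12 medium, 10% FBS. Compound dosing: one dose, 10 µM in 0.5% DMSO. Incubation: 6 h compound exposure at 37 °C after overnight seeding. Technique: Steady-Glo luciferase luminescence. Benchmarks: tunicamycin and DMSO controls.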
# A number is an active result; n = inactive; u = inconclusive; x = not tested or not shown; ! = a repeat was not active. Shown is part of a subset that was picked to be rich in hits.
SMILES,XBP1 UPR activ,CHOP inhibitor,Dynein cargo inh,Lmaj promast,T cruzi repl,CHOP UPR activ
O=C(O)CC(c1ccc(C(F)(F)F)cc1)N1Cc2ccccc2C1=O (configuration not stated),n,x,x,x,n,n
Cc1cccc(NC(=S)NN(Cc2ccccc2)c2ccccc2)c1C,n,n,n,56,n,n
O=C(NCc1nc2ccccc2[nH]1)C1=C[C@H](c2ccc(C(F)(F)F)cc2)C[C@H](OCCCCO)O1,n,x,x,x,n,n
Cc1ccc(CNC(=O)COC(=O)C2CC2)cc1,n,x,x,x,x,n
COc1ccc(Nc2ncnc3c2cnn3Cc2ccc(C)cc2)cc1,n,n,n,90.2,n,n
CCCCn1c(N)c(N(CCC(C)C)C(=O)C2CC(=O)N(c3ccccc3OCC)C2)c(=O)[nH]c1=O (configuration not stated),n,x,x,x,n,n
CN(c1ccccc1)S(=O)(=O)c1cccc(NC(=O)c2cc(=O)c3ccccc3o2)c1,n,n,n,80,n,n
CN1C(=O)NC(c2ccc(Cl)cc2)C2=C1CC(C)(C)CC2=O (configuration not stated),n,x,x,x,n,n
CCn1c2c(c3cc(Br)ccc31)CCC/C2=N\O,n,90,n,n,n,n
O=C(CSc1nnc(Cc2cccs2)n1Cc1ccco1)Nc1cc(Cl)cc(Cl)c1,n,81.8,n,n,n,n
Cc1ccc(C)c(N=Nc2nc3ccccc3n2C)c1,n,n,n,83,n,n
CCN1CCN(S(=O)(=O)c2ccc(Cl)c(C(=O)NCCc3ccccc3)c2)CC1,n,x,x,x,n,n
CS(=O)(=O)N(CC(=O)Nc1cccc([N+](=O)[O-])c1)c1ccccc1F,n,n,n,n,n,n
Cc1c(CN(C)C)c2c(n1C)C(=O)c1ccc(Br)cc1-2,n,n,n,69.8,n,n
CC1CC(C)CN(CCOc2cccc(Cl)c2Cl)C1 (configuration not stated),n,73,n,91,n,n
C=CCn1c(C)c(C(C)=O)c(N2CCN(C(c3ccccc3)c3ccccc3)CC2)nc1=S,n,n,n,n,n,n
NC(=O)c1nsc(C(=O)N(CC(=O)NCc2ccccc2)c2ccc(F)cc2)c1N,n,x,x,x,n,n
COc1cc(C(C)=O)ccc1OCC(=O)OCCCOC(=O)COc1ccc(C(C)=O)cc1OC,n,x,x,x,n,n
C=C[C@]1(C)C[C@@H](OC(=O)CSCCN(CC)CC)[C@]2(C)C(C)CC[C@]3(CCC(=O)[C@H]32)[C@@H](C)[C@@H]1O (some centres not stated),n,x,x,x,59!,n
COc1ccc2cc(C(c3nnnn3C(C)(C)C)N3CCSCC3)c(=O)[nH]c2c1 (configuration not stated),n,n,n,n,n,n
O=Nc1c(O)n(Cc2ccc(Cl)cc2Cl)c2ccccc12,n,87,n,n,n,n
O=C(Nc1nc(-c2cccs2)c(-c2ccccc2)s1)c1ccco1,n,n,n,n,n,n
Cc1cccc2c(N=NC(=O)c3ccc(NS(=O)(=O)c4cccs4)cc3)c(O)[nH]c12,n,x,x,x,x,n
Cc1ccc2c(c1)cc(CN(Cc1cccnc1)C(=O)NCc1ccccc1)c1nnnn12,n,n,n,99.5,n,n
COc1cccc2sc(Nc3nnc(-c4ccccc4Cl)o3)nc12,n,x,n,97.4,n,n
SMILES,XBP1 UPR activ,CHOP inhibitor,Dynein cargo inh,Lmaj promast,T cruzi repl,CHOP UPR activ
C=CCn1c(-c2ccccc2)ccc(C#N)c1=O,n,91.4,n,n,n,n
CN1/C(=C/c2cccc[n+]2CCO)Sc2ccccc21,n,x,x,x,n,n
CCOC(=O)c1sc(NC(=O)CCN2CCN(CC)CC2)c(C(=O)OCC)c1C,n,n,n,99.8,n,n
COc1ccc(C(=O)C[n+]2cc(-c3ccc(OC)cc3)n3c2CCCC3)cc1,n,n,n,99,62!,n
Cc1ccc(Cn2nnnc2CN2CCC(O)(c3cccnc3)CC2)cc1,n,n,n,53,n,n
COc1ccc(OCC(=O)Nc2nc3c(s2)CCCC3)cc1,n,x,x,x,n,n
Cc1cc(NC(=O)COc2coc(CN3CCN(c4ccc(F)cc4)CC3)cc2=O)no1,n,x,x,x,n,n
COc1ccc(-c2[nH]c(-c3ccccc3)nc2SCC(=O)Nc2nccs2)cc1,n,n,n,n,x,n
CC(C)c1ccc(CNCCCSc2ncccn2)cc1,n,x,x,x,71,n
O=C(CN1CCN(Cc2ccc3c(c2)OCO3)CC1)N1CCc2[nH]c3ccccc3c2C1,x,n,n,82,n,x
NS(=O)(=O)c1cccc(NC(=O)c2cc(=O)c3ccccc3o2)c1,n,x,x,x,n,n
COc1ccc(S(=O)(=O)N2CCN(C(=O)CSC(=S)N3CCCC3)CC2)cc1,n,x,x,x,x,n
CN(C(=O)CN1CCCCCC1)c1c(N)n(Cc2ccccc2)c(=O)[nH]c1=O,n,x,x,x,x,n
O=C(CNS(=O)(=O)c1ccc(Br)cc1)Nc1ccc2c(c1)OCCO2,n,x,x,x,n,n
c1ccc(-c2cc3c(ccc4nonc43)nn2)cc1,n,n,n,n,n,n
CCc1c(C)nc2cc(-c3cccc(Br)c3)[nH]n2c1=O,n,x,x,x,n,n
Cc1ccc(CN2CCN(C3CCOCC3)CC2CCO)cc1 (configuration not stated),n,n,n,61.6,n,n
Cc1ccc2[nH]c3c(c2c1)CN(C(=O)CN1CCN(c2ccccc2F)CC1)CC3,x,n,n,n,n,x
COc1cccc(Nc2cc(C)nc3ccccc23)c1,n,n,n,88,n,n
CCOc1ccccc1C(=O)N/N=C/c1coc2ccc(Cl)cc2c1=O,n,x,x,x,x,n
CCOC(=O)C1=C(C)NC(C)=C(C(=O)OCC)C1c1cc(N)ccc1OC(F)F,n,n,n,55,n,n
CCCc1nc2oc3c(OC)ncnc3c2c2c1COC(C)(C)C2,n,82,n,n,x,n
CCOc1ccc(CN2CCN(Cc3cccc4nonc34)CC2CCO)cc1 (configuration not stated),n,n,n,n,60,n
Cc1cc(C)c(C)c(C(=O)CSc2nnc(-c3ccc4[nH]c(C)c(C)c4c3)o2)c1C,n,70.9,n,n,54.5,n
Cc1cccc2c(N)c3c(nc12)N(C)CC3,n,x,x,x,n,n
O=C(COC(=O)C1CC1)NCCc1ccc(Cl)cc1,n,x,x,x,x,n
Cc1cccc(NC(=O)C(C)Oc2ccc(C)nc2[N+](=O)[O-])c1 (configuration not stated),n,x,x,x,x,n
Cn1c(-c2ccccc2)cnc1NCc1ccccc1,n,x,x,x,n,n
CC(C)c1ccc(CNCc2ccccc2)cc1,n,n,n,80,n,n
